Holding throughout (settings): in vivo, iv
The test system of data set [1] is Mus musculus. As to the kind of experiment: Biodistribution of labeled B72.3-chelator conjugate(DTPA isothiocynates) in Nude mice bearing LS174T tumor (Ag+), administered intravenously expressed as % of injected dose of indium-111 per gram of tissue. The format is ADME, organism-based. The essentials: (§1)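 Female athymic nu/nu mice (BALB/c background) were given 5×10^6 A375 melanoma cells (antigen-negative) s.c. in the left flank, then 14 days later 1.25×10^6 LS174T colorectal cells (antigen-positive) in the right flank. After a further 7–14 days, with tumors at 100–500 mg, mice were randomized and given 2.0 μg indium-111-labeled B72.3 conjugate in saline i.v. by tail vein. At 48 h, tissues were weighed and gamma-counted, and activity was expressed as % of counted injectate per gram.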

Data set [2] deals with Mus musculus. Kind of data set: Biodistribution of labeled B72.3-chelator conjugate(DTPA isothiocynates) in nude mice bearing LS174T tumors, in kidney, administered intravenously expressed as % of injected dose of indium-111 per gram of tissue. In kind it is ADME, organism-based. The essentials: as §1
For data set [3], the system named is Mus musculus. Kind of data set: Biodistribution of labeled B72.3-chelator conjugate (DTPA isothiocynates) in Nude mice bearing LS174T tumors, in blood, administered intravenously expressed as % of injected dose of indium-111 per gram of tissue. The format is ADME, organism-based. The essentials: as §1
The subject of data set [4] is Mus musculus. As to the kind of experiment: Biodistribution of labeled B72.3-chelator conjugate(DTPA isothiocynates) in Nude mice bearing LS174T tumors, in liver, administered intravenously expressed as % of injected dose of indium-111 per gram of tissue. In kind it is ADME, organism-based. The essentials: as §1
The subject of data set [5] is Mus musculus. Kind of data set: Biodistribution of labeled B72.3-chelator conjugate(DTPA isothiocynates) in Nude mice bearing LS174T tumors, in spleen, administered intravenously expressed as % of injected dose of indium-111 per gram of tissue. The format is ADME, organism-based. The essentials:
as §1

In data set [6] the test system is Mus musculus. As to the kind of experiment: Biodistribution of labeled B72.3-chelator conjugate(DTPA isothiocynates) in Nude mice bearing LS174T tumors, in lungs, administered intravenously expressed as % of injected dose of indium-111 per gram of tissue. The format is ADME, organism-based, Lung. The essentials: as §1
Data set [7] deals with Mus musculus. As to the kind of experiment: Biodistribution of labeled B72.3-chelator conjugate(DTPA amide) in nude mice bearing LS174T tumors, in kidney, administered intravenously expressed as % of injected dose of indium-111 per gram of tissue. The format is ADME, organism-based.
In data set [8] the test system is Mus musculus. Kind of data set: Biodistribution of labeled B72.3-chelator conjugate(DTPA amide) in Nude mice bearing LS174T tumors, in spleen, administered intravenously expressed as % of injected dose of indium-111 per gram of tissue. The format is ADME, organism-based.
The test system of data set [9] is Mus musculus. As to the kind of experiment: Biodistribution of labeled B72.3-chelator conjugate(DTPA amide) in Nude mice bearing LS174T tumor (Ag-), administered intravenously expressed as % of injected dose of indium-111 per gram of tissue. The format is ADME, organism-based.
Data set [10] relates to Mus musculus. Kind of data set: Biodistribution of labeled B72.3-chelator conjugate (DTPA amide) in Nude mice bearing LS174T tumor (Ag+), administered intravenously expressed as % of injected dose of indium-111 per gram of tissue. In kind it is ADME, organism-based.
For data set [11], the system named is Mus musculus. As to the kind of experiment: Biodistribution of labeled B72.3-chelator conjugate(DTPA amide) in Nude mice bearing LS174T tumors, in blood, administered intravenously expressed as % of injected dose of indium-111 per gram of tissue. The format is ADME, organism-based.
The test system of data set [12] is Mus musculus. As to the kind of experiment: Biodistribution of labeled B72.3-chelator conjugate(DTPA amide)s in Nude mice bearing LS174T tumors, in lungs, administered intravenously expressed as % of injected dose of indium-111 per gram of tissue. In kind it is ADME, organism-based, Lung.
The test system of data set [13] is Mus musculus. As to the kind of experiment: Biodistribution of labeled B72.3-chelator conjugate in Nude mice bearing LS174T tumors, in liver, administered intravenously expressed as % of injected dose of indium-111 per gram of tissue.
Data set [14] relates to Mus musculus. As to the kind of experiment: Biodistribution of labeled B72.3-chelator conjugate(EDTA isothiocynates) in nude mice bearing LS174T tumors, in kidney, administered intravenously expressed as % of injected dose of indium-111 per gram of tissue. The format is ADME, organism-based. The essentials:
as §1

Data set [15] has as its system Mus musculus. As to the kind of experiment: Biodistribution of labeled B72.3-chelator conjugate(EDTA isothiocynates) in Nude mice bearing LS174T tumors, in liver, administered intravenously expressed as % of injected dose of indium-111 per gram of tissue. In kind it is ADME, organism-based. An outline of the steps: as §1
The subject of data set [16] is Mus musculus. Kind of data set: Biodistribution of labeled B72.3-chelator conjugate(EDTA isothiocynates) in Nude mice bearing LS174T tumors, in spleen, administered intravenously expressed as % of injected dose of indium-111 per gram of tissue. In kind it is ADME, organism-based. An outline of the steps: as §1
Data set [17] has as its system Mus musculus. As to the kind of experiment: Biodistribution of labeled B72.3-chelator conjugate (EDTA isothiocynates) in Nude mice bearing LS174T tumors, in blood, administered intravenously expressed as % of injected dose of indium-111 per gram of tissue. The format is ADME, organism-based. An outline of the steps:
as §1

In data set [18] the test system is Mus musculus. Kind of data set: Biodistribution of labeled B72.3-chelator conjugate(EDTA isothiocynates) in Nude mice bearing LS174T tumors, in lungs, administered intravenously expressed as % of injected dose of indium-111 per gram of tissue. The format is ADME, organism-based, Lung. An outline of the steps:
as §1

Data set [19] concerns Mus musculus. Kind of data set: Biodistribution of labeled B72.3-chelator conjugatec in Nude mice bearing LS174T tumor (Ag+), administered intravenously expressed as % of injected dose of indium-111 per gram of tissue. The format is ADME, organism-based.
Data set [20] concerns Mus musculus. As to the kind of experiment: Biodistribution of labeled B72.3-chelator conjugate (DTPA amide) in Nude mice bearing LS174T tumors, in blood, administered intravenously expressed as % of injected dose of indium-111 per gram of tissue. In kind it is ADME, organism-based.
Data set [21] relates to Mus musculus. Kind of data set: Biodistribution of labeled B72.3-chelator conjugate(DTPA amide) in Nude mice bearing LS174T tumor (Ag+), administered intravenously expressed as % of injected dose of indium-111 per gram of tissue. The format is ADME, organism-based.

Where “and” joins values, the source holds several entries; their conditions need not be identical. Equal values may be shown once.

For the compound `Nc1ccc(CC(CN(CCN(CC(=O)O)CC(=O)O)CC(=O)O)N(CC(=O)O)CC(=O)O)cc1` (stereo not given), the Biodistribution is on record as 25.94% in the data set with Mus musculus [1]; 8.99% in the data set with Mus musculus [2]; 18.37% in the data set on Mus musculus [3]; 9.09% in the data set with Mus musculus [4]; 5.03% with Mus musculus [5]; 9.94% in the data set with Mus musculus [6].

In the case of `O=C(O)CN(CCN(CC(=O)O)C(Cc1ccc(N=C=S)cc1)C(=O)O)CC(=O)O` (stereo not given), the Biodistribution with Mus musculus [7] amounted to 5.9%; in the data set on Mus musculus [8], 3.9%; with Mus musculus [9] it was 5.2%; in the data set with Mus musculus [10], 21.1%; in the data set on Mus musculus [11], 12.1%; in the data set with Mus musculus [12] it was 5.5%. In the data set on Mus musculus [13], this compound returned a Biodistribution of 6.1%.

Turning to `Nc1ccc(CC(CN(CC(=O)O)CC(=O)O)N(CC(=O)O)CC(=O)O)cc1` (stereo not given), the Biodistribution in the data set on Mus musculus [14] was 16.91%; with Mus musculus [15] it was 14.26%; with Mus musculus [16] it was 11.68%; with Mus musculus [17], 19.82%; with Mus musculus [18], 9.19%; in the data set on Mus musculus [19], 20.82%.

Regarding `O=C(O)CN(CCN(CC(=O)O)CC(=O)O)CCN(CC(=O)O)C(Cc1ccc(N=C=S)cc1)C(=O)O` (stereo not given), the Biodistribution is listed as 2.3% in the data set with Mus musculus [7]; 4% in the data set with Mus musculus [8]; 4.1% with Mus musculus [9]; 19.5% in the data set with Mus musculus [10]; 8.9% in the data set with Mus musculus [11]; 4.1% with Mus musculus [12]. Also, the Biodistribution in the data set with Mus musculus [13] turned out to be 6.9%.

Consider `O=C(O)CN(CCN(CC(=O)O)CC(=O)O)CCN(CC(=O)O)CC(=O)O` [PENTETIC ACID], for which the Biodistribution in the data set on Mus musculus [20] was 11.23%; in the data set on Mus musculus [7] it was 17.14% and 12.64%; with Mus musculus [8], 9.14% and 12.12%; in the data set with Mus musculus [9], 6.23%; with Mus musculus [10], 18.97%; with Mus musculus [11] it was 10.67%. Also, the Biodistribution was 6.3% and 6.15% in the data set with Mus musculus [12]; 17.2% and 19.39% in the data set on Mus musculus [13]; 42.22% in the data set on Mus musculus [21].
